Source: ChEMBL document CHEMBL1121524, “Studies of hypolipidemic agents. 1. Synthesis and hypolipidemic activities of alkoxycinnamic acid derivatives” (1980)

How the values were obtained:
[1] = species on record: Rattus norvegicus; test: Hypolipidemic activity expressed as percentage decrease in triglyceride in rat, at dosage of 50 mg for 7 days; format: functional
Summary of the method: (§1)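 Male Sprague-Dawley rats, 4 weeks old, kept on CE-2 chow for at least 1 week, then grouped (generally five per group). Compound was mixed into CE-2 powder and fed ad libitum for the stated period; controls received plain CE-2 powder. Diet level is given as mg/100 g (mg%), about equal to mg/kg/day. Total serum triglyceride was measured by the Ryan and Rasho method and reported as percent depression versus control group mean. Significance was p < 0.05.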

[2] = system: Rattus norvegicus; test: In vivo hypolipidemic activity, expressed as percent decrease in serum cholesterol in rat, at dosage of 20 mg for 7 days.; format: functional
Summary of the method: as §1, with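 “cholesterol” for “triglyceride”, “Zak et al.” for “Ryan and Rasho”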

[3] = species on record: Rattus norvegicus; test: Tested for the hypolipidemic activity, expressed as percent decrease in serum cholesterol in rat, at dosage of 50 mg for 7 days; format: functional
Summary of the method: as §1, with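 “cholesterol” for “triglyceride”, “Zak et al.” for “Ryan and Rasho”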

[4] = system: Rattus norvegicus; test: tested for the hypolipidemic activity, expressed as percent decrease in Triglyceride in rat, at dosage of 20 mg/kg 0 mg for 7 days by Ryan and Rasho method
[5] = species on record: Rattus norvegicus; test: Tested for the hypolipidemic activity, expressed as percent decrease in Triglyceride in rat, at dosage of 100 mg for 6 days by Ryan and Rasho method; format: functional; summary of the method: as §1
[6] = species on record: Rattus norvegicus; test: Tested for the hypolipidemic activity, expressed as percent decrease in serum cholesterol in rat, at dosage of 100 mg for 6 days by Zak et al method; format: functional
Summary of the method: as §1, with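 “cholesterol” for “triglyceride”, “Zak et al.” for “Ryan and Rasho”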

[7] = species on record: Rattus norvegicus; test: Tested for the hypolipidemic activity, expressed as percent decrease in Triglyceride in rat, at dosage of 10 mg for 7 days by Ryan and Rasho method; format: functional; summary of the method: as §1
[8] = species on record: Rattus norvegicus; test: Tested for the hypolipidemic activity, expressed as percent decrease in serum cholesterol in rat, at dosage of 10 mg for 7 days by Zak et al method; format: functional
Summary of the method: as §1, with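 “cholesterol” for “triglyceride”, “Zak et al.” for “Ryan and Rasho”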

[9] = system: Rattus norvegicus; test: In vivo hypolipidemic activity, expressed as percent decrease in serum triglyceride in rat, at dosage of 20 mg for 7 days.
[10] = species on record: Rattus norvegicus; test: Tested for the hypolipidemic activity, expressed as percent decrease in Triglyceride in rat, at dosage of 100 mg for 3 days by Ryan and Rasho method; format: functional; summary of the method: as §1
[11] = species on record: Rattus norvegicus; test: Tested for the hypolipidemic activity, expressed as percent decrease in serum cholesterol in rat, at dosage of 100 mg for 3 days by Zak et al method; format: functional
Summary of the method: as §1, with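 “cholesterol” for “triglyceride”, “Zak et al.” for “Ryan and Rasho”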

[12] = species on record: Rattus norvegicus; test: tested for the hypolipidemic activity, expressed as percent decrease in serum cholesterol in rat, at dosage of 10 mg for 7 days by Zak et al method; format: functional
Summary of the method: as §1, with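 “cholesterol” for “triglyceride”, “Zak et al.” for “Ryan and Rasho”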

[13] = species on record: Rattus norvegicus; test: tested for the hypolipidemic activity, expressed as percent decrease in Triglyceride in rat, at dosage of 10 mg for 7 days by Ryan and Rasho method; format: functional; summary of the method: as §1
[14] = system: Rattus norvegicus; test: In vivo hypolipidemic activity, expressed as percent decrease in Triglyceride in rat, at dosage of 100 mg for 7 days.; format: functional; summary of the method: as §1
[15] = species on record: Rattus norvegicus; test: Hypolipidemic activity, expressed as percent decrease in serum cholesterol in rat, at dosage of 100 mg for 7 days by Zak et al method; format: functional
Summary of the method: as §1, with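 “cholesterol” for “triglyceride”, “Zak et al.” for “Ryan and Rasho”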

CCCCCCCCCCCCCCCCOc1ccc(/C=C/C(=O)OCCCl)cc1
Decrease [1]: 43%
Decrease [2]: 17%
Decrease [3]: -4%
Decrease [4]: 17%

O=C(/C=C/c1ccc(Oc2ccccc2)cc1)OCCCCl
Decrease [5]: 54%
Decrease [6]: 32%
Decrease [7]: 13%
Decrease [2]: 17%
Decrease [8]: 4%
Decrease [9]: -2%

CCCCCCCCCCCCCCCCOc1ccc(/C=C/C(=O)OCCCO)cc1
Decrease [10]: 16%
Decrease [11]: 16%

CCCCCCCCCCCCCCOc1ccc(/C=C(\C)C(=O)OCC)cc1
Decrease [1]: 34%
Decrease [2]: 6%
Decrease [3]: 7%
Decrease [9]: 37%

CCCCCCCCCCCCCCCCOc1ccc(/C=C(\C)C(=O)OCC(O)CO)cc1 (configuration not stated)
Decrease [10]: 68%
Decrease [1]: 28%
Decrease [2]: 11%
Decrease [3]: 15%
Decrease [11]: 32%
Decrease [9]: 5%

O=C(/C=C/c1ccc(Oc2ccccc2)cc1)OCC(O)CO (configuration not stated)
Decrease [1]: 29%
Decrease [2]: 15%
Decrease [3]: 11%
Decrease [9]: 26%

O=C(O)/C=C/c1ccc(Oc2ccccc2)cc1
Decrease [1]: 34%
Decrease [2]: 14%
Decrease [3]: 15%
Decrease [9]: 14%

C/C(=C\c1ccc(Oc2ccccc2)cc1)C(=O)OCC(O)CO (configuration not stated)
Decrease [1]: 4%
Decrease [2]: 7%
Decrease [3]: 14%
Decrease [9]: -1%

CCCCCCCCCCCCOc1ccc(/C=C(\C)C(=O)OCC(O)CO)cc1 (configuration not stated)
Decrease [12]: 9%
Decrease [1]: 53%
Decrease [2]: 16%
Decrease [3]: 26%
Decrease [13]: 10%
Decrease [9]: 33%

C/C=C/C(=O)OCCOC(=O)/C=C/c1ccc(OCCCCCCCCCCCCCCCC)cc1
Decrease [14]: 11%
Decrease [15]: 3%

CCCCOc1ccc(/C=C/C(=O)OCCN2CCCCC2)cc1.Cl
Decrease [14]: 2%
Decrease [15]: 3%

CCCCCCCCCCCCCCCCOc1ccc(/C=C/C(=O)OCCO)cc1
Decrease [14]: 57%
Decrease [2]: 18%
Decrease [15]: 24%
Decrease [9]: 26%

C/C(=C\c1ccccc1)C(=O)OCC(O)CO (configuration not stated)
Decrease [10]: 22%
Decrease [11]: 10%

CCCCCCCCCCCCCCCCOc1ccc(/C=C/C(=O)O)cc1
Decrease [7]: 2%
Decrease [2]: 2%
Decrease [8]: 7%

C=CCOc1ccc(/C=C/C(=O)OCC(O)CO)cc1 (configuration not stated)
Decrease [10]: -14%
Decrease [11]: 12%

CCCCCCCCCCCCCCCCOc1ccc(/C=C/C(=O)OCCBr)cc1
Decrease [14]: 6%
Decrease [15]: 7%

CCCCOc1ccc(/C=C/C(=O)OCC(O)CO)cc1 (configuration not stated)
Decrease [5]: 15%
Decrease [6]: 7%

C=C(C)C(=O)OCCCOC(=O)/C=C/c1ccc(OCCCCCCCCCCCCCCCC)cc1
Decrease [14]: 0%
Decrease [15]: 16%

C/C(=C\c1ccc(Oc2ccccc2)cc1)C(=O)OCCCl
Decrease [1]: -6%
Decrease [2]: 15%
Decrease [3]: 14%
Decrease [9]: 22%

CCCCCCCCCCCCCCCCOc1ccc(/C=C(\C)C(=O)OCCO)cc1
Decrease [10]: 59%
Decrease [11]: 13%

CCCCCCCCCCCCCCOc1ccc(/C=C(\C)C(=O)OCC(O)CO)cc1 (stereo in doubt; 97)
Decrease [1]: 43%
Decrease [14]: 52%
Decrease [2]: 14%
Decrease [15]: 45%
Decrease [3]: 25%
Decrease [9]: 33%

CCCCCCCCOc1ccc(/C=C/C(=O)OCC(O)CO)cc1 (configuration not stated)
Decrease [5]: 15%
Decrease [6]: 7%

CCCCOc1ccc(/C=C/C(=O)OCCCl)cc1
Decrease [14]: 26%
Decrease [15]: 0%
